Assay outcomes (PubChem BioAssay)
A selection: hits, their analogues and other compounds. The true share with any hit is near 2.6%.
Exocytosis inh: LAMP-1 surface exposure blockers, TALL-104 cells – cell-based, flow cytometry, MLPCN library, primary screen. TALL-104 LAMP-1 surface exposure; cells stimulated with thapsigargin and PMA. inhibition, % at 10 µM. 360,000 compounds, 0.66% hits. AID 651702, 2012;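 active means inhibition above about 55%, limit read from the data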
Tb MetRS inh: T. brucei MetRS inhibitors, primary screen, biochemical, luminescence; purified T. brucei MetRS, ATP depletion, Kinase-Glo luminescence; inhibition, % at 11.9 µM; AID 624268, 2012; 360,000 compounds, 0.4% hits;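 active means inhibition above a per-plate cutoff of the control wells' mean inhibition plus 3 SD, cut at about 5.5% in these data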;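 further: 0% = DMSO wells median and 100% = median of wells with control inhibitor compound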
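Material – parasite MetRS enzyme · Medium – HEPES-MgCl2-KCl buffer plus DTT, spermine, BSA, pyrophosphatase · Reagent – ATP, methionine and E. coli bulk tRNA substrates · Times – 15 min enzyme-compound preincubation, 2 h reaction, 10 min detection, 25 °C · Measured by – luminescence of leftover ATP · Evaluation – percent inhibition relative to median high and low control wells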
MC4R ag barr: MC4R agonists recruiting beta-arrestin, primary screen, cell-based, luminescence, agonist arm of biased-ligand search; Melanocortin receptor 4 (Homo sapiens), P32245; U2OS MC4R beta-arrestin complementation; percent of melanotan II response, DMSO zero; 360,000 compounds, 0.98% hits; activation, % at 8.9 µM;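 active means activation above a per-plate cutoff, the mean activation of sample wells on that plate plus 3 SD, cut at about 8% in these data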
hiPSC survival: enhancers of single-cell hiPSC survival, primary screen, ATPlite luminescence. survival enhancement, % at 20 µM. 360,000 compounds, 0.044% hits. 100% = ROCK inhibitor wells, 0% = DMSO; in the data active means survival enhancement above about 18%;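 further: cells exposed to compounds for 16 hours before the ATP read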
MC4R antag cAMP: MC4R antagonists of cAMP signaling, primary screen, cell-based, TR-FRET, antagonist arm of biased-ligand search; Melanocortin receptor 4 (Homo sapiens), P32245; MC4R-expressing cells, MTII-stimulated cAMP, LANCE TR-FRET; inhibition, % at 6.5 µM; 360,000 compounds, 0.48% hits; AID 540295, 2011;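 active means inhibition above its plate's cutoff, the mean of tested wells on that plate plus 3 SD, cut at about 29% in these data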;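 further: 0% = Melanotan II alone and 100% = Melanotan II plus saturating MCL0020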
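Material: U2OS-MC4R stable cell line | Reagent: Melanotan II challenge after compound preincubation | Doses: One concentration, 6.5 µM nominal | Incubation: 30-min compound preincubation, 1-h Melanotan II challenge, 1-h detection, room temperature | Signal: TR-FRET cAMP assay | Replicates: One well per compound, no replicates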
ABCB6 inh MLPCN: ABCB6 transporter inhibitors, primary screen, K562-ABCB6 cells, flow cytometry, MLPCN library; ATP-binding cassette sub-family B member 6 (Homo sapiens), Q9NP58; K562-ABCB6 porphyrin accumulation, 1 h; hits give low values; fluorescence ratio to DMSO, % at 10 µM; 360,000 compounds, 0.19% hits;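 active means fluorescence ratio to DMSO below 75%, the collection mean minus 3 SD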;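 further: signal is porphyrin accumulated inside mitochondria; 100% equals median channel fluorescence of DMSO control wells; lower ratio means ABCB6 inhibition with less porphyrin fluorescence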
Target sequence (Q9NP58 whole entry, looked up): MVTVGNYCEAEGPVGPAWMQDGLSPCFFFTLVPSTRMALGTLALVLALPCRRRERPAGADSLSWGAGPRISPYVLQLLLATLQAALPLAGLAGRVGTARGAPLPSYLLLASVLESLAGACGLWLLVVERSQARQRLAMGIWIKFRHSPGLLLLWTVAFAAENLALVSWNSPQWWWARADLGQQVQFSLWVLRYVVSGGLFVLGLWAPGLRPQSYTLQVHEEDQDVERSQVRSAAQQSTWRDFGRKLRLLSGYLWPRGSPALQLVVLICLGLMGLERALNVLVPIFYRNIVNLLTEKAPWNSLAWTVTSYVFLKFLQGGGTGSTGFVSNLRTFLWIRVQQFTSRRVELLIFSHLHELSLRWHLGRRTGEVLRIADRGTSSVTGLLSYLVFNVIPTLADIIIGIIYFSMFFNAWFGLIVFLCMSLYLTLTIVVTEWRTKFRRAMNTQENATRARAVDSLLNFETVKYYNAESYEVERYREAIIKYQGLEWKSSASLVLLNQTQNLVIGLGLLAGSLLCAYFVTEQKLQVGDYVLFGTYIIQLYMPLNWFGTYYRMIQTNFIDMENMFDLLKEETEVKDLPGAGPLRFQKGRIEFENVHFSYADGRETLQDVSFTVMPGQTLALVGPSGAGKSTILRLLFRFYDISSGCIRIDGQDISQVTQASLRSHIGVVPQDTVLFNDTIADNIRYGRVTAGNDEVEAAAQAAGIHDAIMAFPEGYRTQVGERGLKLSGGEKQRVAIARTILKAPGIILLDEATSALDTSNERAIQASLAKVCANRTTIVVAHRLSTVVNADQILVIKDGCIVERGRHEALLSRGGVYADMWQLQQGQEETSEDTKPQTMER
Tb MetRS conf: T. brucei MetRS inhibitors, confirmation, biochemical, luminescence; AID 624412, 2012; inhibition, % at 11.9 µM; 1,400 compounds, 93% hits; shares compounds with Tb MetRS inh; T. brucei MetRS enzyme, luminescence (ATP depletion); in the data active means inhibition above about 7%
Jurkat tox: Jurkat T cell cytotoxicity, cytotoxicity control for T. brucei MetRS inhibitor project, luminescence, high throughput; shares compounds with Tb MetRS inh; Jurkat cells viability, ATP luminescence; inhibition, % at 8.3 µM; 1,400 compounds, 12% hits; AID 624413, 2012; in the data active means inhibition above about 15%;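 further: 0% = vehicle and 100% = reference inhibitor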
TbMetRS FP orth: T. brucei MetRS inhibitors, orthogonal assay for T. brucei MetRS inhibitor project, biochemical, fluorescence polarization; shares compounds with Tb MetRS inh; purified T. brucei MetRS; inhibition, % at 11.9 µM; 1,400 compounds, 44% hits; AID 651607, 2012; in the data active means inhibition above about 17%;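 further: 0% = vehicle wells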
* marks the source's active call; other numbers are inactive results.

`COc1ccc(OC)c(C(=O)Cn2cnc3ccccc3c2=O)c1` gave Exocytosis inh -6, Tb MetRS inh 0, MC4R ag barr -2, hiPSC survival 1, MC4R antag cAMP 3 and ABCB6 inh MLPCN 98.
For Cc1cc(NC(=O)c2ccc(Cl)cc2Cl)n(CCC#N)n1 the results were Exocytosis inh -6, Tb MetRS inh 6.4*, MC4R ag barr -3, hiPSC survival 1, MC4R antag cAMP 6, ABCB6 inh MLPCN 100, Tb MetRS conf 13*, Jurkat tox 5 and TbMetRS FP orth 12.
`COc1ccccc1-c1cnc(C(O)c2cc(Cl)cc(Cl)c2)[nH]1` (centres undefined) gave Exocytosis inh -5, Tb MetRS inh 67*, MC4R ag barr -2, hiPSC survival -2, MC4R antag cAMP -2, ABCB6 inh MLPCN 96, Tb MetRS conf 88*, Jurkat tox 3 and TbMetRS FP orth 69*.
`Cc1cccc(NC(=O)NC(C)CCc2ccccc2)c1` (centres undefined) gave Exocytosis inh -4, Tb MetRS inh 0, MC4R ag barr 0, hiPSC survival 0, MC4R antag cAMP 20 and ABCB6 inh MLPCN 99.
Screening O=[N+]([O-])c1ccc(CN2CCN(Cc3c[nH]c4ccccc34)CC2)cc1 returned Exocytosis inh 0, Tb MetRS inh 6.2*, MC4R ag barr -2, hiPSC survival -1, MC4R antag cAMP 10, ABCB6 inh MLPCN 105, Tb MetRS conf 19*, Jurkat tox 10 and TbMetRS FP orth 6.
Screening CCCCC(=O)Nc1ccc(C(=O)NCCN2CCOCC2)cc1 returned Exocytosis inh -4, Tb MetRS inh 0, MC4R ag barr 0, hiPSC survival -1, MC4R antag cAMP 15 and ABCB6 inh MLPCN 96.
`CN(c1ccccc1)S(=O)(=O)c1ccc(C(=O)NCc2ccc(F)cc2)cc1` gave Exocytosis inh 1, Tb MetRS inh 0, MC4R ag barr -4, hiPSC survival 0, MC4R antag cAMP 2 and ABCB6 inh MLPCN 97.
Screening Cc1ccccc1CNc1ncnc2cc(Cl)ccc12 returned Exocytosis inh -4, Tb MetRS inh 1, MC4R ag barr 2, hiPSC survival 0, MC4R antag cAMP 3 and ABCB6 inh MLPCN 97.
For CCOc1cc(NC(=O)c2cccs2)c(OCC)cc1NC(=O)CCC(=O)NCCN1CCOCC1 the results were Exocytosis inh 26, Tb MetRS inh -1, MC4R ag barr -2, hiPSC survival 1, MC4R antag cAMP -2 and ABCB6 inh MLPCN 96.
For Cc1ccc2[nH]c(=O)c(CN(CC3CCCO3)C(=S)Nc3ccccc3)cc2c1 (centres undefined) the results were Exocytosis inh 1, Tb MetRS inh 6.1*, MC4R ag barr -1, hiPSC survival 2, MC4R antag cAMP -2, ABCB6 inh MLPCN 99, Tb MetRS conf 48*, Jurkat tox 6 and TbMetRS FP orth 27*.
Screening Cc1[nH]c2ccccc2c1C(=O)C(=O)N1CCN(C(=O)c2ccco2)CC1 returned Exocytosis inh -3, Tb MetRS inh 6.4*, MC4R ag barr -1, hiPSC survival 1, MC4R antag cAMP -10, ABCB6 inh MLPCN 97, Tb MetRS conf 11*, Jurkat tox 9 and TbMetRS FP orth 2.
CCOc1cc(/C=C2\SC(=S)N(NS(=O)(=O)c3ccccc3)C2=O)ccc1O was read as Exocytosis inh -4, Tb MetRS inh 9.0*, MC4R ag barr -2, hiPSC survival 1, MC4R antag cAMP 17, ABCB6 inh MLPCN 109, Tb MetRS conf 19*, Jurkat tox 0 and TbMetRS FP orth 24*.
`NS(=O)(=O)c1ccc(CCN=C(NS(=O)(=O)c2cccs2)c2ccccc2)cc1` gave Exocytosis inh -3, Tb MetRS inh 0, MC4R ag barr -2, hiPSC survival -1, MC4R antag cAMP 10 and ABCB6 inh MLPCN 102.
For CCCc1cc(=O)[nH]c(SCC(=O)Nc2nc(-c3ccccc3)cs2)n1 the results were Exocytosis inh -1, Tb MetRS inh 0, MC4R ag barr 1, hiPSC survival 0, MC4R antag cAMP 16 and ABCB6 inh MLPCN 101.
`CC(=O)Nc1cc(-c2cccc(C(=O)NCCN(C)C)c2)cn2c(-c3ccc(F)c(Cl)c3)cnc12` gave Exocytosis inh 13, Tb MetRS inh 0, MC4R ag barr 7, hiPSC survival -4, MC4R antag cAMP -4 and ABCB6 inh MLPCN 105.
O=C(CSc1nc2ccccc2[nH]1)NC1CCS(=O)(=O)C1 (centres undefined) was read as Exocytosis inh 12, Tb MetRS inh 9.3*, MC4R ag barr -1, hiPSC survival 3, MC4R antag cAMP 8, ABCB6 inh MLPCN 105, Tb MetRS conf 18*, Jurkat tox 6 and TbMetRS FP orth -3.
`COc1ccc(C(=O)COC(=O)C(CCSC)NC(=O)COc2ccccc2)c(OC)c1` (centres undefined) gave Exocytosis inh -4, Tb MetRS inh -1, MC4R ag barr -1, hiPSC survival 0, MC4R antag cAMP 2 and ABCB6 inh MLPCN 97.
CN(C)S(=O)(=O)c1ccc(Cl)c(C(=O)OCC(=O)NC(=O)NC2CCCC2)c1 was read as Exocytosis inh 5, Tb MetRS inh 0, MC4R ag barr -3, hiPSC survival 0, MC4R antag cAMP 22 and ABCB6 inh MLPCN 100.
CSCCC(NC(=O)COc1ccccc1)C(=O)N(C)Cc1c(F)cccc1Cl (centres undefined) was read as Exocytosis inh -14, Tb MetRS inh 0, MC4R ag barr -1, hiPSC survival -1, MC4R antag cAMP 5 and ABCB6 inh MLPCN 96.
